Here are results for one compound from publication PMC9762201 (Current Research in Pharmacology and Drug Discovery, 2022).

Usually Ki stands for the dissociation constant of the complex between target and ligand, obtained from inhibition or displacement. Usually EC50 stands for the concentration giving half of the maximal effect.

In data set [1] the target is T1, α1A-AR (Homo sapiens, UniProt P35348).
T1 sequence (P35348 1-466): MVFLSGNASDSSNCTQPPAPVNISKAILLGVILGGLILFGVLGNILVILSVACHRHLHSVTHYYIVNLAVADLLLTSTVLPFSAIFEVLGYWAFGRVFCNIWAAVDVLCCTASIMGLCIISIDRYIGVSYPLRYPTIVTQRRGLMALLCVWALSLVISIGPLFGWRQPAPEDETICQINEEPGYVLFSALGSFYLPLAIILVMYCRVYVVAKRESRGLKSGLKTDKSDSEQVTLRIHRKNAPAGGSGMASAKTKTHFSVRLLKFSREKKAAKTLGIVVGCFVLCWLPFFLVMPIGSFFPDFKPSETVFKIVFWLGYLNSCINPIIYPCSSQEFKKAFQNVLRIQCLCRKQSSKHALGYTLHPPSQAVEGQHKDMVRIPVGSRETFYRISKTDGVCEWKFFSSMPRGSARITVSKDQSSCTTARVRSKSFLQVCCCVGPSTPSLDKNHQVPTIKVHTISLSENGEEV
In kind it is binding.

The subject of data set [2] is α1B-AR. In kind it is binding. The following applies: 0.5 mM GTP.
The target in data set [3] is T2, α1D-AR (Homo sapiens, UniProt P25100).
T2 sequence (P25100 1-572): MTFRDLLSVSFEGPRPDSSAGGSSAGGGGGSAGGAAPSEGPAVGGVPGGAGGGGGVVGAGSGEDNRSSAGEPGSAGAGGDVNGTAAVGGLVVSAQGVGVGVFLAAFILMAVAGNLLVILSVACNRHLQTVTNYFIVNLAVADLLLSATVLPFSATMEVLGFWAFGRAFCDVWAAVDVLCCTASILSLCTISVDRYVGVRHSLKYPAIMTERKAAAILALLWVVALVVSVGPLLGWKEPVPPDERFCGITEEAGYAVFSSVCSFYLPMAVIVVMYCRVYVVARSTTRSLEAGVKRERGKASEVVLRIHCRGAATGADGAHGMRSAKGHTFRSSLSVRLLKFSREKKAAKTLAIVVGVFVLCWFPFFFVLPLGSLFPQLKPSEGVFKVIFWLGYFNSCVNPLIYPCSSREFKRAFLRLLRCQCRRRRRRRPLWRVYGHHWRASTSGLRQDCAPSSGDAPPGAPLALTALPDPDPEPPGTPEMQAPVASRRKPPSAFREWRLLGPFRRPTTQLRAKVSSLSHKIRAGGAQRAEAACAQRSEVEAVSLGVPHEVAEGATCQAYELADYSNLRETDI
Type of data set: binding.

The next data set addresses T3, α2A-AR (Homo sapiens, UniProt P08913).
T3 sequence (P08913 1-465): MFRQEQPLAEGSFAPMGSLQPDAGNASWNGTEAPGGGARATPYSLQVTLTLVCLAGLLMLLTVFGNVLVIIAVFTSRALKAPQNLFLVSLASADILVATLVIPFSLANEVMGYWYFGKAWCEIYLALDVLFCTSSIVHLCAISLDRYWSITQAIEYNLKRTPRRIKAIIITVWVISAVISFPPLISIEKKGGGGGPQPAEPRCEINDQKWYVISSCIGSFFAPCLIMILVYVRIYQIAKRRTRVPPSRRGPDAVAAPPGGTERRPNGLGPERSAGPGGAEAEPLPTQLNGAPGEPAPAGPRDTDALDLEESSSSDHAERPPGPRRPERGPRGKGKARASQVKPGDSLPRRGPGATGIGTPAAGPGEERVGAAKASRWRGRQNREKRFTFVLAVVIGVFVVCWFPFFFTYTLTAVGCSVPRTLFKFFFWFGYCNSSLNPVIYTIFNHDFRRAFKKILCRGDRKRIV
Type of data set: binding. As to conditions: Cos-1 membranes.

For the next data set, the target named is 5-HT7A (Homo sapiens, UniProt P34969). As to the kind of experiment: Psychoactive Drug Screening program GPCR binding screen, 5-HT7A.
Sequence of 5-HT7A (P34969 1-445 isoform P34969-2): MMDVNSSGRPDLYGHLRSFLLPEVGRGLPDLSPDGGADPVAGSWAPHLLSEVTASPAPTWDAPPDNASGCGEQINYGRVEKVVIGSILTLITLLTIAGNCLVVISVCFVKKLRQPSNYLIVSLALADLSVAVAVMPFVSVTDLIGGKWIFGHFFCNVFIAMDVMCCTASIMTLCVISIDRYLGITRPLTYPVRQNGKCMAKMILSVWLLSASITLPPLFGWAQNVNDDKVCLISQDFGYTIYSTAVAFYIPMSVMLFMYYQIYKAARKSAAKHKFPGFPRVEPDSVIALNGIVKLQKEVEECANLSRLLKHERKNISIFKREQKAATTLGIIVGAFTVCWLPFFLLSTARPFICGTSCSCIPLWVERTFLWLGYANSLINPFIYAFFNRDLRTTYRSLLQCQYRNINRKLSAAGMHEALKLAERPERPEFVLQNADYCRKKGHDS
Data set [4] deals with α1A-AR. Kind of data set: cAMP assay and PAM assay in Rat-1 fibroblasts expressing α1A-AR. Type of data set: cell-based. A general note: Cyclic AMP is a second messenger, typically raised through Gs and lowered through Gi signalling.
The subject of data set [5] is α1B-AR. As to the kind of experiment: cAMP assay in Rat-1 fibroblasts expressing α1B-AR. In kind it is cell-based. The following applies: Cmpd-3 10^−7 to 10^−5 M. The method in brief: (§1)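 Rat-1 fibroblasts expressing one α1-AR subtype were plated serum-free at about 2.4 x 10^4 cells/well and rested overnight. They were preincubated 2 h at 37 °C with 10 μM propranolol, 0.1 μM rauwolscine and test compound. IBMX (100–200 μM) and NE or Epi were then added for 2 h, either as an agonist dose-response or at a fixed 10^-4 M. Cells were extracted in 0.1 M HCl for 20 min at RT, centrifuged at 1000 g, and cAMP was measured by EIA.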

In data set [6] the target is T2, α1D-AR. Kind of data set: cAMP assay in Rat-1 fibroblasts expressing α1D-AR. In kind it is cell-based. As to conditions: Cmpd-3 10^−6, 10^−5 M. The method in brief:
as §1

Data set [7] has as its target T1, α1A-AR. Kind of data set: Total inositol phosphate assay in Rat-1 fibroblasts expressing α1A-AR. In kind it is cell-based.
For data set [8], the system named is α1B-AR. Kind of data set: Total inositol phosphate assay, cells expressing α1B-AR. In kind it is cell-based. As to conditions: data not shown. A digest of the protocol: (§2)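 Cells expressing a single α1-AR subtype were seeded in DMEM at about 5 x 10^4 cells/well and rested overnight at 37 °C. They were labelled overnight with 3H-inositol, washed, and placed in serum-free DMEM with 10 mM LiCl (final) for 1 h. NE or Epi (one dose per well) plus test compound at one or several concentrations were added for 1 h at 37 °C. Total inositol phosphates were measured by anion-exchange chromatography.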

Data set [9] deals with T2, α1D-AR. Kind of data set: Total inositol phosphate assay, cells expressing α1D-AR. As to conditions: data not shown. In kind it is cell-based. The method in brief: as §2
Data set [10] has as its system phosphorylation of CREB at Ser133. Kind of data set: p-CREB. In kind it is cell-based. The following applies: 10^−8 M; NE 10^−4 M; propranolol and rauwolscine present.
Data set [11] concerns the target T1, α1A-AR. Kind of data set: 3H-NE binding potentiation, membranes from Rat-1 fibroblasts expressing α1A-AR.
For data set [12] the following is noted: 2.6 mg/kg, q.d., PO; 3 or 6 months of dosing; 3XTG mice; ref Perez, 2021b; cited from earlier work.
The next data set has as its system 3XTG mice. The following applies: 2.6 mg/kg, q.d., PO, 3 or 6 months, ref Perez, 2021b; cited from earlier work.
Where [13] appears, read: compound 10^−5 M, absence of GTP, 125I-HEAT.

“Also recorded” adds a separate entry of the source.

`CC(C)Cc1c(OCC2=NCCN2)cccc1N(C)S(C)(=O)=O.Cl` [Cmpd-3, N-(3-((4,5-Dihydro-1H-imidazol-2-yl)methoxy)-2-isobutylphenyl)-N-methylmethanesulfonamide hydrochloride]: the “extent of inhibition of 125I-HEAT binding at α1A-AR” value at α1A-AR [1] (0.5 mM GTP) is on record as “could not fully inhibit; also recorded: incomplete inhibition”. The “fraction of receptor in the high affinity state of NE in presence of compound” value on α1A-AR [1] (compound 10^−5 M, absence of GTP) amounted to 55%. For the same compound, at α1A-AR [1] (setting [13]), the “effect on NE binding at α1A-AR” value is “stabilizes the high affinity binding site of NE” and the “effect on binding profile of Epi at α1A-AR” value is recorded as “no effect”. The “binding at α1B-AR (125I-HEAT competition)” value with α1B-AR [2] was “did not display any binding; also recorded: does not bind”. For the same compound, at α1D-AR [3], the affinity corresponds to a Ki of 30 µM. In addition, on α1D-AR [3] (α1A-AR versus α1B-/α1D-AR), the “difference in binding selectivity between the α1-AR subtypes” value is given as 1000 fold. Moreover, at α2A-AR, the “extent of inhibition of 3H-RX821002 binding at α2A-AR” value is given as “fully inhibited”. The compound further had a Ki on 5-HT7A of 6 µM. Also, the “effect on Epi-mediated cAMP response at α1A-AR” value in the data set on α1A-AR [4] (Epi dose-response, propranolol and rauwolscine present) is reported as “did not affect”. Moreover, the “PAM activity (NE-mediated cAMP potentiation, PAM assay)” value in the data set on α1A-AR [4] (NE 10^−4 M held constant, compound dose-response) is “display PAM effect”. In the data set with α1A-AR [4] (NE dose-response, propranolol and rauwolscine present), the “effect on NE-mediated cAMP response at α1A-AR” value is on record as “potentiated; also recorded: increases the Emax”. Moreover, the “intrinsic (basal) agonist activity, cAMP” value in the data set on α1A-AR [4] (compound alone, dose-response) is “cannot stimulate; also recorded: do not show any basal activity”. Moreover, the “effect on NE or Epi-mediated cAMP response at α1B-AR” value with α1B-AR [5] is “no effect; also recorded: does not change the potency or the Emax”. On α1D-AR [6], the “effect on NE or Epi-mediated cAMP response at α1D-AR” value is listed as “no effect; also recorded: does not change the potency or the Emax”. Moreover, on α1A-AR [7], the “effect on Epi-mediated inositol phosphate signal at α1A-AR” value is on record as “no effect; also recorded: does not affect” and the “effect on NE-mediated inositol phosphate signal at α1A-AR” value is given as “no effect; also recorded: does not affect”. Besides, the “intrinsic (basal) agonist activity, inositol phosphate” value on α1A-AR [7] (compound alone, dose-response) is recorded as “cannot stimulate; also recorded: do not show any basal activity”. The “effect on NE or Epi-mediated IP signal at α1B-AR” value in the data set with α1B-AR [8] is “no effect”. For the same compound, on α1D-AR [9], the “effect on NE or Epi-mediated IP signal at α1D-AR” value is reported as “no effect”. In addition, the “effect on NE-mediated p-CREB levels” value in [10] is recorded as “significantly potentiated; also recorded: increases”. At α1A-AR [11], the EC50 was 0.0001 µM. Moreover, in [12], the “effect on systolic blood pressure” value was “failed to change”. Further, the “effect on long-term potentiation and cognitive behavior” value in the data set with 3XTG mice was “statistically increased”.
